Test results published in ChEMBL document CHEMBL1140884, “Oligodeoxyribonucleotide-based antagonists for Toll-like receptors 7 and 9” (2009).
Active and inactive are the calls of the source. No cut-off for these calls is given here.

Columns and labels:
PBMC [1] = experiment: (§1) Induction of IP10 secretion in human PBMC; assay type: functional, cell-based
In short: (§2)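 Human PBMCs (5×10^6/mL; 1×10^6 per well) were cultured 24 h with TLR9 agonist 5 µg/mL or TLR7/8 agonist 100 µg/mL, alone or with antagonist at 1:4. Compounds were dissolved in PBS. Supernatant cytokines were measured by Luminex human 25-plex bead assay. One representative donor of six.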

PBMC [2] = experiment: Induction of TNFalpha secretion in human PBMC; assay type: functional, cell-based; in short: as §2
PBMC [3] = experiment: as §1; assay type: functional, cell-based; in short: as §2; remark: listed apart in the source
PBMC [4] = experiment: Induction of MCP1 secretion in human PBMC; assay type: functional, cell-based; in short: as §2
PBMC [5] = experiment: Induction of MIP1beta secretion in human PBMC; assay type: functional, cell-based; in short: as §2
PBMC [6] = experiment: Induction of MIG secretion in human PBMC; assay type: functional, cell-based; in short: as §2
PBMC [7] = experiment: Induction of IL6 secretion in human PBMC; assay type: functional, cell-based; in short: as §2
PBMC [8] = experiment: Induction of IFN-gamma secretion in human PBMC; assay type: functional, cell-based; in short: as §2
PBMC [9] = experiment: Induction of IL12 secretion in human PBMC; assay type: functional, cell-based; in short: as §2
[10] = molecular target: T1, Toll-like receptor 9 (Homo sapiens) (UniProt Q9NR96); experiment: Agonist activity at TLR9 in human PBMC assessed as NF-kappaB activation at 5 ug/mL; assay type: functional
T1 sequence (whole entry): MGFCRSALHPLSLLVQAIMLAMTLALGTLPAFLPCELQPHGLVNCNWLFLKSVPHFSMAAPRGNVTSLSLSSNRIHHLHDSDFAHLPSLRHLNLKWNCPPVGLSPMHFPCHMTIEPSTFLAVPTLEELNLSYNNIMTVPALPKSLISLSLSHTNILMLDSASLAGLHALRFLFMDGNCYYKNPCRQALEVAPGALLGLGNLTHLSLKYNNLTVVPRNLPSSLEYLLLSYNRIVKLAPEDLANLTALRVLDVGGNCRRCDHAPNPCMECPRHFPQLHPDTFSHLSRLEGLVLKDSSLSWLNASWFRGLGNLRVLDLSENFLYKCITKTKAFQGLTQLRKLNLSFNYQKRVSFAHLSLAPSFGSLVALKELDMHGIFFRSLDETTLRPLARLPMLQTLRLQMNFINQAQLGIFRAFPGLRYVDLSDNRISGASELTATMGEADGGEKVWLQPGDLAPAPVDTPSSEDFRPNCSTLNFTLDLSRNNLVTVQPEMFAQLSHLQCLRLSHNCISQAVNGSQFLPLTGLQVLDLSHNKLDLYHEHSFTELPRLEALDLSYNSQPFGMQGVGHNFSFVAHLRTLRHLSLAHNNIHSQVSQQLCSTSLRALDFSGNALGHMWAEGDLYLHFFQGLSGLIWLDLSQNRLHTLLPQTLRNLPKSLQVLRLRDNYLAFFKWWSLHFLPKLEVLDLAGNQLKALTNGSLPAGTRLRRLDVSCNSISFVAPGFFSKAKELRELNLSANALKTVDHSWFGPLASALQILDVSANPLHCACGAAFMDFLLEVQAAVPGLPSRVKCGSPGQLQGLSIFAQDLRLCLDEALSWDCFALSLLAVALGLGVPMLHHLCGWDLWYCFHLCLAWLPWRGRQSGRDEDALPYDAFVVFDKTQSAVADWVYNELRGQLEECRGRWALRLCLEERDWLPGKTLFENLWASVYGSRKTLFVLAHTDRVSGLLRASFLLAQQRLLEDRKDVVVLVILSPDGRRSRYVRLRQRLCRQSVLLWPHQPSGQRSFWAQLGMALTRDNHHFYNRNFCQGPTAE
In short: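 Human PBMCs from healthy-donor blood (Ficoll) plated at 1×10^7 cells/well, stimulated for 2 h. Nuclear extracts analysed for NF-κB binding by EMSA on native polyacrylamide gels with autoradiography. One representative donor of three.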

PBMC [11] = experiment: Induction of IFNalpha secretion in human PBMC; assay type: functional, cell-based; in short: as §2
[12] = molecular target: T2, Toll-like receptor 9 (Mus musculus) (UniProt Q9EQU3); experiment: Agonist activity at mouse TLR9 expressed in HEK293 cells assessed as activation of NF-kappaB at 10 ug/mL by SEAP reporter gene assay; assay type: functional, cell-based
T2 sequence (whole entry): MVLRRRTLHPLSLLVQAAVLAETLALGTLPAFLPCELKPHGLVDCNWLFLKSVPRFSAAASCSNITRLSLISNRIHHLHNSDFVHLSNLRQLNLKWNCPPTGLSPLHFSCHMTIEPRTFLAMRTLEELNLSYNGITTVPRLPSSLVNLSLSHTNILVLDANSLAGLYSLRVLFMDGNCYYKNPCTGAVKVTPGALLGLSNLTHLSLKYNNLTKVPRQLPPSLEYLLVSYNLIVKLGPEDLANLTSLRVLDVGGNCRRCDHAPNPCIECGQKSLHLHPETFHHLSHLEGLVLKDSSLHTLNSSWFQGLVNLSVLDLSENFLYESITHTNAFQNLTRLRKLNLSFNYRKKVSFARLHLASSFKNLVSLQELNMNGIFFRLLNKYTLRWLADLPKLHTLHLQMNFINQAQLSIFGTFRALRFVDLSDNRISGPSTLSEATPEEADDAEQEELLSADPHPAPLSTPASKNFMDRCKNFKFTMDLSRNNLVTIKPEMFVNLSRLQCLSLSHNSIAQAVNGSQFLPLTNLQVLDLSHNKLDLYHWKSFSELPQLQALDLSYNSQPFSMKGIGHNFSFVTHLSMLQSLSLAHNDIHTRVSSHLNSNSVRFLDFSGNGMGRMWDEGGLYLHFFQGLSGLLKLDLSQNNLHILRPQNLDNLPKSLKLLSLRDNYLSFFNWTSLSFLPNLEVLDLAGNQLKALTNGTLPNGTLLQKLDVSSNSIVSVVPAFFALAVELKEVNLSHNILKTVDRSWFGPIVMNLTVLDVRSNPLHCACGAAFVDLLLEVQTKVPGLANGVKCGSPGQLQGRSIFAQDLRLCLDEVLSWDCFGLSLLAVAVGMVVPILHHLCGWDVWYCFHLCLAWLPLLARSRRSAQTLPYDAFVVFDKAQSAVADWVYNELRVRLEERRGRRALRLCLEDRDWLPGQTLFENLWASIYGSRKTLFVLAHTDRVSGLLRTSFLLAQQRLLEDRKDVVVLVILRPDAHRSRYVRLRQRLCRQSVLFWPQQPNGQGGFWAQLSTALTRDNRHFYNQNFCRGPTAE
In short: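 HEK293 cells stably expressing mouse TLR9 were transiently transfected with a SEAP reporter for 6 h. Compounds were added at 10 µg/mL for 18 h. SEAP was read with Quanti-Blue substrate and expressed as fold change in NF-κB activity.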

[13] = molecular target: Toll-like receptor 7 (Homo sapiens) (UniProt Q9NYK1); experiment: Antagonist activity at TLR7/8 in human PBMC assessed as inhibition of 5'-UGCUGUUCUG-X-GUCUUGUCGU-5'-induced NF-kappaB activation in human PBMC at 400 ug/mL treated 1 hr before induction measured after 2 hrs
PBMC [14] = experiment: Inhibition of 5'-TCTGTCRTTCT-X-TCTTRCTGTCT-5'-induced cytokines secretion in human PBMC at 1:5 agonist to drug ratio; assay type: functional, cell-based
In short: (§3)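 Human PBMCs isolated from healthy volunteer blood by Ficoll gradient, cultured at 1×10^6/200 μL in supplemented RPMI 1640 with 10% heat-inactivated FBS. Treated for 24 h with agonist and/or antagonist dissolved in PBS; TLR9 agonist at 5 μg/mL, TLR7/8 agonist at 100 μg/mL. Supernatant cytokines/chemokines by Luminex human 25-plex bead assay; unstimulated cells as control.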

[15] = molecular target: T2, Toll-like receptor 9 (Mus musculus); experiment: Antagonist activity at mouse TLR9 expressed in HEK293 cells assessed as inhibition of 5'-CTATCTGTCGTTCTCTGT-3'-induced NF-kappaB activation by SEAP reporter gene assay; assay type: functional, cell-based
In short: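 Mouse TLR9-HEK293 cells were transfected with a SEAP reporter for 6 h. They were then stimulated for 18 h with agonist (0.25 or 0.5 µg/mL) plus increasing antagonist concentrations or set agonist:antagonist ratios. Quanti-Blue read-out, reported as % NF-κB activity with agonist alone as 100%.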

PBMC [16] = experiment: Inhibition of 5'-UGCUGUUCUG-X-GUCUUGUCGU-5'-induced cytokines secretion in human PBMC at 1:5 agonist to drug ratio; assay type: functional, cell-based; in short: as §3
PBMC [17] = experiment: Inhibition of 5'-UGCUGUUCUG-X-GUCUUGUCGU-5'-induced chemokines secretion in human PBMC at 1:5 agonist to drug ratio; assay type: functional, cell-based; in short: as §3
PBMC [18] = experiment: Inhibition of 5'-TCTGTCRTTCT-X-TCTTRCTGTCT-5'-induced chemokines secretion in human PBMC at 1:5 agonist to drug ratio; assay type: functional, cell-based; in short: as §3
PBMC [19] = experiment: Inhibition of 5'-TCTGTCRTTCT-X-TCTTRCTGTCT-5'-induced human PBMC proliferation treated 72 hrs before induction; assay type: functional, cell-based
[20] = molecular target: T1, Toll-like receptor 9 (Homo sapiens); experiment: Antagonist activity at TLR9 in human PBMC assessed as inhibition of 5'-TCTGTCRTTCT-X-TCTTRCTGTCT-5'-induced NF-kappaB activation at 40 ug/mL treated 1 hr before induction measured after 2 hrs; assay type: functional
In short: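 Human PBMCs plated at 1×10^7 cells/well were preincubated with antagonist at the indicated concentrations for 1 h. TLR9 or TLR7/8 agonist was then added for 2 h. Nuclear extracts were analysed for NF-κB by EMSA. One representative donor of three.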

Sequence of Toll-like receptor 7 (Homo sapiens) (Q9NYK1 whole entry, looked up): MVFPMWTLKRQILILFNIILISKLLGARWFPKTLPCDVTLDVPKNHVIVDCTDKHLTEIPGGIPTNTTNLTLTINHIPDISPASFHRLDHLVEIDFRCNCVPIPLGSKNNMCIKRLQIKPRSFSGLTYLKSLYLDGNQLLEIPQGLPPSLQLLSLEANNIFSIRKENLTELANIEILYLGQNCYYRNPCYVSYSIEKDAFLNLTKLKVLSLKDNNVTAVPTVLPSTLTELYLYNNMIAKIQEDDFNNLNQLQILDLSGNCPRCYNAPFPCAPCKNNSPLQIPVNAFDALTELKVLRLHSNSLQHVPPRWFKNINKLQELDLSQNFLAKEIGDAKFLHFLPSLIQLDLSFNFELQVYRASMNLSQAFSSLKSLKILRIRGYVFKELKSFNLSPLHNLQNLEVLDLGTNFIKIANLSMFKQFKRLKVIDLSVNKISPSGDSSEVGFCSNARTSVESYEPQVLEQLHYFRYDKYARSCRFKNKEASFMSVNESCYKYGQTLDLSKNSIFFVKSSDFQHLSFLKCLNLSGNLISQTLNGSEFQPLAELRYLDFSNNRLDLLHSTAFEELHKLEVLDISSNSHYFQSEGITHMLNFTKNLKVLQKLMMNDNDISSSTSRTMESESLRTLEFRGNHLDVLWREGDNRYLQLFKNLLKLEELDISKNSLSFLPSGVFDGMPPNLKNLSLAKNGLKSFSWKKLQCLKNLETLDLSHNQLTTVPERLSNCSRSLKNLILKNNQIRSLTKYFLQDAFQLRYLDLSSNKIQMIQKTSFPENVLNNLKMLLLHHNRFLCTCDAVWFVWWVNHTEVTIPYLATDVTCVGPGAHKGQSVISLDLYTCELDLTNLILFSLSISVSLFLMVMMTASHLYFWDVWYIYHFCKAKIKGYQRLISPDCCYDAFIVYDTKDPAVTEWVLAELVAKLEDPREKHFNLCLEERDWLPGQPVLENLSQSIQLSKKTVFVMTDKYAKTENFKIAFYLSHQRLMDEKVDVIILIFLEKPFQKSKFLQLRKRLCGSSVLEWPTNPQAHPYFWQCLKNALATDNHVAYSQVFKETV

Activity [10] | Activity [12] | Activity [13] | Activity [15] | Activity [20] | SMILES | Activity (PBMC [1]) | Activity (PBMC [2]) | Activity (PBMC [3]) | Activity (PBMC [4]) | Activity (PBMC [5]) | Activity (PBMC [6]) | Activity (PBMC [7]) | Activity (PBMC [8]) | Activity (PBMC [9]) | Activity (PBMC [11]) | Activity (PBMC [14]) | Activity (PBMC [16]) | Activity (PBMC [17]) | Activity (PBMC [18]) | Activity (PBMC [19])
Active |  |  |  |  | Cc1cn([C@H]2C[C@H](OP(=O)(S)OC[C@H]3O[C@@H](n4ccc(N)nc4=O)C[C@@H]3OP(=O)(S)OC[C@H]3O[C@@H](n4cc(C)c(=O)[nH]c4=O)C[C@@H]3OP(=O)(S)OC[C@H]3O[C@@H](n4cnc5c(=O)[nH]c(N)nc54)C[C@@H]3OP(=O)(S)OC[C@H]3O[C@@H](n4cc(C)c(=O)[nH]c4=O)C[C@@H]3OP(=O)(S)OC[C@H]3O[C@@H](n4ccc(N)nc4=O)C[C@@H]3OP(=O)(S)OC[C@H]3O[C@@H](n4ccc5c(N)ncnc54)C[C@@H]3OP(=O)(S)OC[C@H]3O[C@@H](n4cc(C)c(=O)[nH]c4=O)C[C@@H]3OP(=O)(S)OC[C@H]3O[C@@H](n4cc(C)c(=O)[nH]c4=O)C[C@@H]3OP(=O)(S)OC[C@H]3O[C@@H](n4ccc(N)nc4=O)C[C@@H]3OP(=O)(S)OC[C@H]3O[C@@H](n4cc(C)c(=O)[nH]c4=O)C[C@@H]3OP(=O)(S)OCC(O)COP(=O)(S)O[C@H]3C[C@H](n4cc(C)c(=O)[nH]c4=O)O[C@@H]3COP(=O)(S)O[C@H]3C[C@H](n4ccc(N)nc4=O)O[C@@H]3COP(=O)(S)O[C@H]3C[C@H](n4cc(C)c(=O)[nH]c4=O)O[C@@H]3COP(=O)(S)O[C@H]3C[C@H](n4cc(C)c(=O)[nH]c4=O)O[C@@H]3COP(=O)(S)O[C@H]3C[C@H](n4ccc5c(=O)[nH]c(N)nc54)O[C@@H]3COP(=O)(S)O[C@H]3C[C@H](n4ccc(N)nc4=O)O[C@@H]3COP(=O)(S)O[C@H]3C[C@H](n4cc(C)c(=O)[nH]c4=O)O[C@@H]3COP(=O)(S)O[C@H]3C[C@H](n4cnc5c(=O)[nH]c(N)nc54)O[C@@H]3COP(=O)(S)O[C@H]3C[C@H](n4cc(C)c(=O)[nH]c4=O)O[C@@H]3COP(=O)(S)O[C@H]3C[C@H](n4ccc(N)nc4=O)O[C@@H]3COP(=O)(S)O[C@H]3C[C@H](n4cc(C)c(=O)[nH]c4=O)O[C@@H]3CO)[C@@H](CO)O2)c(=O)[nH]c1=O (stereo not given in full) | Active | Active | Active | Active | Active | Active | Active | Active | Active | Active |  |  |  |  | 
 | inactive | Active | Active | Active | CO[C@@H]1[C@H](OP(=O)(S)OC[C@H]2O[C@@H](n3ccc(N)nc3=O)C[C@@H]2OP(=O)(S)OC[C@H]2O[C@@H](n3ccc4c(=O)[nH]c(N)nc43)C[C@@H]2OP(=O)(S)OC[C@H]2O[C@@H](n3cc(C)c(=O)[nH]c3=O)C[C@@H]2OP(=O)(S)OC[C@H]2O[C@@H](n3cc(C)c(=O)[nH]c3=O)C[C@@H]2OP(=O)(S)OC[C@H]2O[C@@H](n3ccc(N)nc3=O)C[C@@H]2OP(=O)(S)OC[C@H]2O[C@@H](n3cc(C)c(=O)[nH]c3=O)C[C@@H]2OP(=O)(S)OC[C@H]2O[C@@H](n3ccc(N)nc3=O)C[C@@H]2OP(=O)(S)OC[C@H]2O[C@@H](n3cc(C)c(=O)[nH]c3=O)C[C@@H]2OP(=O)(S)OC[C@H]2O[C@@H](n3cnc4c(=O)[nH]c(N)nc43)C[C@@H]2OP(=O)(S)OC[C@H]2O[C@@H](n3cc(C)c(=O)[nH]c3=O)C[C@@H]2O)[C@@H](COP(=O)(S)O[C@H]2[C@@H](OC)[C@H](n3cnc4c(=O)[nH]c(N)nc43)O[C@@H]2COP(=O)(S)O[C@H]2C[C@H](n3cc(C)c(=O)[nH]c3=O)O[C@@H]2COP(=O)(S)O[C@H]2C[C@H](n3ccc(N)nc3=O)O[C@@H]2COP(=O)(S)O[C@H]2C[C@H](n3cc(C)c(=O)[nH]c3=O)O[C@@H]2COP(=O)(S)O[C@H]2C[C@H](n3cnc4c(N)ncnc43)O[C@@H]2COP(=O)(S)O[C@H]2C[C@H](n3cc(C)c(=O)[nH]c3=O)O[C@@H]2COP(=O)(S)O[C@@H]2[C@H](O)[C@@H](n3ccc(N)nc3=O)O[C@H]2CO)O[C@H]1n1ccc(=O)[nH]c1=O (stereo not given in full) | inactive | inactive | inactive | inactive | inactive | inactive | inactive | inactive | inactive | inactive | Active | Active | Active | Active | Active
